The structures appear in SMILES notation.

System in the first data set: not listed separately
Kind of data set: Permeability across Caco-2 cell membrane. The data set is classed as ADME, cell-based. The note with it: human, read-out: permeability. Background: Passage across Caco-2 layers is used to estimate intestinal permeability.
As for `Cc1cc(C[C@H](NS(=O)(=O)c2ccccc2)c2nc3ccccc3[nH]2)ccc1[C@@H]1CC(=O)[N-]S1(=O)=O.[Na+]`, the Papp stood at 0.4 ×10⁻⁶ cm/s. The same measure, in the same setting: to `O=C1C[C@@H](c2ccc(C[C@H](NS(=O)(=O)c3ccccc3)c3nc4ccccc4[nH]3)cc2)S(=O)(=O)[N-]1.[Na+]` belongs 0.4 ×10⁻⁶ cm/s.

A further data set concerns the target T1, Tyrosine-protein phosphatase non-receptor type 1 (Homo sapiens, UniProt P18031).
T1 sequence (P18031 whole entry): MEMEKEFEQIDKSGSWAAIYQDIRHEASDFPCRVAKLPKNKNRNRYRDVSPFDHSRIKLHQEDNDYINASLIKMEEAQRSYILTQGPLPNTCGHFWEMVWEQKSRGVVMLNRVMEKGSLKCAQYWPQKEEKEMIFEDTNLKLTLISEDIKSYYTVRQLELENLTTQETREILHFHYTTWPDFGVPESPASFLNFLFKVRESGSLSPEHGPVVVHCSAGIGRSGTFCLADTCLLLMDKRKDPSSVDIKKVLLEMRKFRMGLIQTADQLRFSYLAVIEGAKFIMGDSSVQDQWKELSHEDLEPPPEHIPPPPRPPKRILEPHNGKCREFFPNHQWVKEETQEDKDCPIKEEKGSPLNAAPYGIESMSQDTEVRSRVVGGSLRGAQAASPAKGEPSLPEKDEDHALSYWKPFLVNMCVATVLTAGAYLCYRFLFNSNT
In words: Inhibition of PTP1B by pNPP assay.
Settings: not given
In general, IC50 refers to the concentration that inhibits the measured activity by half. A high value points to weaker potency. Consider `O=C1CC(c2ccc(CC(NS(=O)(=O)c3cc(Cl)cc(Cl)c3)c3nc4ccccc4[nH]3)cc2)S(=O)(=O)N1` (stereo unspecified), for which the 50% inhibitory concentration (IC50) was 51 nM.

With `O=C1CC(c2ccc(CC(NS(=O)(=O)c3ccc(-c4ccccc4)cc3)c3nc4c(O)cccc4[nH]3)cc2)S(=O)(=O)N1` (stereo unspecified), the IC50 is 240 nM. This IC50 is about 4.7-fold higher than that of the molecule before.

Molecule `O=C1CC(c2ccc(CC(NS(=O)(=O)c3ccccc3Br)c3nc4ccccc4[nH]3)cc2)S(=O)(=O)N1` (stereo unspecified) had an IC50 of 170 nM. Take `COc1cccc(S(=O)(=O)NC(Cc2ccc(C3CC(=O)NS3(=O)=O)cc2)c2nc3ccccc3[nH]2)c1` (stereo unspecified): the IC50 amounted to 48 nM.

As for `O=C1CC(c2ccc(CC(NS(=O)(=O)c3c(Cl)cccc3Cl)c3nc4ccccc4[nH]3)cc2)S(=O)(=O)N1` (stereo unspecified), half-maximal inhibition (IC50) required 460 nM. Take `O=C1CC(c2ccc(CC(NS(=O)(=O)c3ccccc3Cl)c3nc4ccccc4[nH]3)cc2)S(=O)(=O)N1` (stereo unspecified): inhibition was half-maximal at 160 nM (IC50). `O=C1C[C@@H](c2ccc(C[C@H](NS(=O)(=O)c3ccccc3)c3nc4ccccc4[nH]3)cc2)S(=O)(=O)[N-]1.[Na+]` came in with an IC50 of 32 nM.

For the molecule `N#Cc1ccccc1S(=O)(=O)NC(Cc1ccc(C2CC(=O)NS2(=O)=O)cc1)c1nc2ccccc2[nH]1` (stereo unspecified), half-maximal inhibition (IC50) required 45 nM. For `O=C1CC(c2ccc(CC(NS(=O)(=O)c3ccc(Cl)cc3Cl)c3nc4ccccc4[nH]3)cc2)S(=O)(=O)N1` (stereo unspecified), 280 nM corresponded to half-maximal inhibition (IC50). As to `Cc1cccc(S(=O)(=O)NC(Cc2ccc(C3CC(=O)NS3(=O)=O)cc2)c2nc3ccccc3[nH]2)c1` (stereo unspecified), the IC50 was 85 nM. This IC50 is about 3.3-fold lower than that of the molecule before. The same measure, in the same setting: the value for `N#Cc1ccc2nc(C(Cc3ccc(C4CC(=O)NS4(=O)=O)cc3)NS(=O)(=O)c3ccc(-c4ccccc4)cc3)[nH]c2c1` (stereo unspecified) was 53 nM. `O=C1CC(c2ccc(CC(NS(=O)(=O)c3ccc(-c4ccccc4)cc3)c3nc4cc(Cl)ccc4[nH]3)cc2)S(=O)(=O)N1` (stereo unspecified): the IC50 came out at 140 nM. This IC50 is about 2.6-fold higher than that of the molecule before. Same read-out and setting: to `O=C1CC(c2ccc(CC(NS(=O)(=O)c3ccc(C(F)(F)F)cc3)c3nc4ccccc4[nH]3)cc2)S(=O)(=O)N1` (stereo unspecified) belongs 51 nM; to `CC(=O)N[C@@H](Cc1ccccc1)C(=O)N[C@@H](Cc1ccc([C@@H]2CC(=O)NS2(=O)=O)cc1)C(N)=O`, 240 nM; to `O=C1CC(c2ccc(CC(NS(=O)(=O)c3ccc(Cl)c(Cl)c3)c3nc4ccccc4[nH]3)cc2)S(=O)(=O)N1` (stereo unspecified), 79 nM.

`O=C1CC(c2ccc(CC(NS(=O)(=O)c3cccc(C(F)(F)F)c3)c3nc4ccccc4[nH]3)cc2)S(=O)(=O)N1` (stereo unspecified) had a half-inhibitory concentration (IC50) of 67 nM. In turn, `Cc1cccc2[nH]c(C(Cc3ccc(C4CC(=O)NS4(=O)=O)cc3)NS(=O)(=O)c3ccc(-c4ccccc4)cc3)nc12` (stereo unspecified) displayed a half-maximal inhibitory concentration (IC50) of 190 nM. Still for that read-out and setting: to `O=C1CC(c2ccc(CC(NS(=O)(=O)c3ccc(-c4ccccc4)cc3)c3nc4cc(F)ccc4[nH]3)cc2)S(=O)(=O)N1` (stereo unspecified) belongs 120 nM; to `O=C1CC(c2ccc(CC(NS(=O)(=O)c3ccc(-c4ccccc4)cc3)c3nc4cc(C(F)(F)F)ccc4[nH]3)cc2)S(=O)(=O)N1` (stereo unspecified), 160 nM; to `O=C1CC(c2ccc(CC(NS(=O)(=O)c3ccc(F)cc3F)c3nc4ccccc4[nH]3)cc2)S(=O)(=O)N1` (stereo unspecified), 110 nM. For the molecule `O=C1CC(c2ccc(CC(NS(=O)(=O)c3ccccc3C(F)(F)F)c3nc4ccccc4[nH]3)cc2)S(=O)(=O)N1` (stereo unspecified), the IC50 worked out at 130 nM.

Turning to `O=C1CC(c2ccc(CC(NS(=O)(=O)c3cccc(Cl)c3)c3nc4ccccc4[nH]3)cc2)S(=O)(=O)N1` (stereo unspecified), the IC50 was found to be 60 nM. As to `O=C1CC(c2ccc(CC(NS(=O)(=O)c3ccc(-c4ccccc4)cc3)c3nc4ccccc4[nH]3)cc2)S(=O)(=O)N1` (stereo unspecified), half-maximal inhibition (IC50) was put at 80 nM.

`O=C1CC(c2ccc(CC(NS(=O)(=O)c3cc(Cl)ccc3Cl)c3nc4ccccc4[nH]3)cc2)S(=O)(=O)N1` (stereo unspecified) returned an IC50 of 160 nM. Compared with the last molecule, the IC50 is about 2-fold higher. For the molecule `O=C1CC(c2ccc(CC(NS(=O)(=O)c3cccc(F)c3)c3nc4ccccc4[nH]3)cc2)S(=O)(=O)N1` (stereo unspecified), the IC50 was 43 nM. `O=C1CC(c2ccc(CC(NS(=O)(=O)c3cccc(Br)c3)c3nc4ccccc4[nH]3)cc2)S(=O)(=O)N1` (stereo unspecified) showed a concentration for half-maximal inhibition (IC50) of 77 nM. As for `O=C1CC(c2ccc(CC(NS(=O)(=O)c3cc(F)cc(F)c3)c3nc4ccccc4[nH]3)cc2)S(=O)(=O)N1` (stereo unspecified), the IC50 was 72 nM. Same read-out and setting: to `O=C1CC(c2ccc(CC(NS(=O)(=O)c3cc(F)ccc3F)c3nc4ccccc4[nH]3)cc2)S(=O)(=O)N1` (stereo unspecified) belongs 140 nM.

`O=C1CC(c2ccc(CC(NS(=O)(=O)c3ccc(F)c(F)c3)c3nc4ccccc4[nH]3)cc2)S(=O)(=O)N1` (stereo unspecified) gave an IC50 of 110 nM. The IC50 values of the last two molecules are within 1.5-fold of each other. As for `COc1ccc(S(=O)(=O)NC(Cc2ccc(C3CC(=O)NS3(=O)=O)cc2)c2nc3ccccc3[nH]2)cc1` (stereo unspecified), the 50% inhibitory concentration (IC50) was found to be 94 nM. This IC50 and that of the molecule before are within 1.5-fold of each other. Same read-out and setting: to `CS(=O)(=O)N[C@@H](Cc1ccc([C@@H]2CC(=O)NS2(=O)=O)cc1)c1nc2ccccc2[nH]1` belongs 590 nM. With `COc1ccc2[nH]c(C(Cc3ccc(C4CC(=O)NS4(=O)=O)cc3)NS(=O)(=O)c3ccc(-c4ccccc4)cc3)nc2c1` (stereo unspecified), 130 nM corresponded to half-maximal inhibition (IC50). On the same count and under the same terms, to `O=C1CC(c2ccc(CC(NS(=O)(=O)c3c(F)cccc3F)c3nc4ccccc4[nH]3)cc2)S(=O)(=O)N1` (stereo unspecified) belongs 160 nM. On to `N#Cc1ccc(S(=O)(=O)NC(Cc2ccc(C3CC(=O)NS3(=O)=O)cc2)c2nc3ccccc3[nH]2)cc1` (stereo unspecified), for which the half-inhibitory concentration (IC50) turned out to be 63 nM. With `CC(C)(C)c1cccc2[nH]c(C(Cc3ccc(C4CC(=O)NS4(=O)=O)cc3)NS(=O)(=O)c3ccc(-c4ccccc4)cc3)nc12` (stereo unspecified), 460 nM corresponded to half-maximal inhibition (IC50). This IC50 is about 7.3-fold higher than that of the molecule before. `Cc1ccccc1S(=O)(=O)NC(Cc1ccc(C2CC(=O)NS2(=O)=O)cc1)c1nc2ccccc2[nH]1` (stereo unspecified) came in with an IC50 of 300 nM. This IC50 is about 1.5-fold lower than that of the molecule before.

`O=C1CC(c2ccc(CC(NS(=O)(=O)c3ccccc3F)c3nc4ccccc4[nH]3)cc2)S(=O)(=O)N1` (stereo unspecified) displayed a half-maximal inhibitory concentration (IC50) of 120 nM.

In the case of `Cc1ccc(S(=O)(=O)NC(Cc2ccc(C3CC(=O)NS3(=O)=O)cc2)c2nc3ccccc3[nH]2)cc1` (stereo unspecified), the IC50 amounted to 80 nM. Take `O=C1CC(c2ccc(CC(NS(=O)(=O)c3ccc(Cl)cc3)c3nc4ccccc4[nH]3)cc2)S(=O)(=O)N1` (stereo unspecified): half-maximal inhibition (IC50) was put at 110 nM. The same measure, in the same setting: to `COC(=O)c1ccc2[nH]c(C(Cc3ccc(C4CC(=O)NS4(=O)=O)cc3)NS(=O)(=O)c3ccc(-c4ccccc4)cc3)nc2c1` (stereo unspecified) belongs 150 nM; to `O=C1CC(c2ccc(CC(NS(=O)(=O)c3ccc(Br)cc3)c3nc4ccccc4[nH]3)cc2)S(=O)(=O)N1` (stereo unspecified), 110 nM; to `O=C1CC(c2ccc(CC(NS(=O)(=O)c3cccc(Cl)c3Cl)c3nc4ccccc4[nH]3)cc2)S(=O)(=O)N1` (stereo unspecified), 240 nM. In turn, `O=C1CC(c2ccc(CC(NS(=O)(=O)c3ccc(F)cc3)c3nc4ccccc4[nH]3)cc2)S(=O)(=O)N1` (stereo unspecified) gave an IC50 of 80 nM. The molecule `Cc1ccc2[nH]c(C(Cc3ccc(C4CC(=O)NS4(=O)=O)cc3)NS(=O)(=O)c3ccc(-c4ccccc4)cc3)nc2c1` (stereo unspecified) displayed a concentration for half-maximal inhibition (IC50) of 140 nM.

`O=C(CCc1ccccc1)N[C@@H](Cc1ccc([C@@H]2CC(=O)NS2(=O)=O)cc1)c1nc2ccccc2[nH]1` displayed an IC50 of 600 nM.

The molecule `CC(=O)N[C@@H](Cc1ccc([C@@H]2CC(=O)NS2(=O)=O)cc1)c1nc2ccccc2[nH]1` yielded an IC50 of 940 nM. Compared with the last molecule, the IC50 is about 1.6-fold higher.

The target of another data set is T2, Tyrosine-protein phosphatase non-receptor type 1 (Homo sapiens) (UniProt P18031).
T2 sequence (whole entry): T1 sequence (P18031 whole entry)
In words: Increase in phosphorylation level of human insulin receptor transfected in HEK293 cells at 80 uM. The data set is classed as functional, cell-based.
Settings: not given
The gist of the method:
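HEK293-MSR cells cotransfected with full-length human PTP1B and insulin receptor plasmids, attached 24 h, then treated 16 h in serum-free DMEM (0.4% DMSO final). Lysed on ice; IR phosphorylated at Y1162/Y1163 measured by ELISA and normalized to total protein (BCA). Expressed as fold shift; averages of triplicates from the same day.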
With `Cc1cc(C[C@H](NS(=O)(=O)c2ccccc2)c2nc3ccccc3[nH]2)ccc1[C@@H]1CC(=O)[N-]S1(=O)=O.[Na+]`, the Activity stood at 2.8. `O=C1C[C@@H](c2ccc(C[C@H](NS(=O)(=O)c3ccccc3)c3nc4ccccc4[nH]3)cc2)S(=O)(=O)[N-]1.[Na+]` registered an Activity of 1. The same measure, in the same setting: to `Cc1cc(C[C@H](NS(=O)(=O)c2ccccc2)c2nc3ccccc3[nH]2)ccc1[C@H]1CC(=O)NS1(=O)=O` belongs 1.
